Results: ChEMBL document CHEMBL1155063 (Bioorg Med Chem, 2008)

Molecular target: Telomerase reverse transcriptase (Homo sapiens, UniProt O14746)
Assay: Inhibition of G-quadruplex-induced human TERT in H1299 cells by TRAP assay
Type: cell-based
How it was run: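 Modified TRAP assay using 2 µg total lysate from H1299 lung cancer cells as the telomerase source. Compounds were tested at 1, 5, 10 and 20 µM. Products were resolved on 10% polyacrylamide gels and stained with SYBR Green. A Taq-polymerase internal control was included, along with positive and negative controls.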

Chain of Telomerase reverse transcriptase (O14746 whole entry): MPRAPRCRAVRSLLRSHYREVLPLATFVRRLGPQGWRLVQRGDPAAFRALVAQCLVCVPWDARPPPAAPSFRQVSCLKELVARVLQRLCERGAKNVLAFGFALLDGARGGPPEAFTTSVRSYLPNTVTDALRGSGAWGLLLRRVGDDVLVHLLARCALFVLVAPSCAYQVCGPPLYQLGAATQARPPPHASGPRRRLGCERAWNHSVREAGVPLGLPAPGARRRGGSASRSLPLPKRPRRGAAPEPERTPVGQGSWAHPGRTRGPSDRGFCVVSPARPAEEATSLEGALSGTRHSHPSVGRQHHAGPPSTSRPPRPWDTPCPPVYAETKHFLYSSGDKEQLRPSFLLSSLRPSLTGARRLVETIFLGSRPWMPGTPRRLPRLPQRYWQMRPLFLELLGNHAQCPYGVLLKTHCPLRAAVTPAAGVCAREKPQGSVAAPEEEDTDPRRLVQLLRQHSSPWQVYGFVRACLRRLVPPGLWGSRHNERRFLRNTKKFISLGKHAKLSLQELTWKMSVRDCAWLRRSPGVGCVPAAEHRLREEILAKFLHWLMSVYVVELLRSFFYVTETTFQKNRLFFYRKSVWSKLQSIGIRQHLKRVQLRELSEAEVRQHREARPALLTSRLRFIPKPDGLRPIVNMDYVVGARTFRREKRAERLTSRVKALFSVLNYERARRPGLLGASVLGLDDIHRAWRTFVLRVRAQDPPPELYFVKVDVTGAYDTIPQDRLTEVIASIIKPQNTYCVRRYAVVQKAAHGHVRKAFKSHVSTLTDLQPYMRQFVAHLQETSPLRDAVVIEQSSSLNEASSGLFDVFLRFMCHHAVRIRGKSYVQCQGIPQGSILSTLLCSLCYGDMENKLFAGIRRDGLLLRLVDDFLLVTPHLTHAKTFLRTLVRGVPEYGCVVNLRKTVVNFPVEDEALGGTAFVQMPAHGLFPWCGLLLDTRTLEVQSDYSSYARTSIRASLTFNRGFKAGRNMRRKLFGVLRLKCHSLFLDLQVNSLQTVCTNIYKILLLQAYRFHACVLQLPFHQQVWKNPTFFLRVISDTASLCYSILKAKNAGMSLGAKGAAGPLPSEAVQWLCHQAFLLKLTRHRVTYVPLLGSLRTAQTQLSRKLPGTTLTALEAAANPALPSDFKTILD

- IC50: 6.7 µM
SMILES: O=C(CCN1CCCC1)Nc1ccc2c(c1)C(=O)c1cc(NC(=O)CCN3CCCC3)ccc1C2=O
